Entries after “also recorded” stand apart in the source; their conditions may differ. Where two headings read alike, the source gives them in different places. Marks after values point to notes of the source that are not given here.
Key:
Lennox–Gastaut syndrome = conditions: stable dosages over a 3-year period; cited from earlier work
[1] = test system: native GABAARs in cultured rat primary cortical neurons; assay type: cell-based; conditions: manual patch clamp, rat primary neuronal cultures, GABA at EC20 as printed
[2] = molecular target: recombinant human GABAARs (α1β2γ2) (Homo sapiens, UniProt P14867+P18507); assay type: cell-based; conditions: for Function relative efficacy, normalized toward zolpidem (1 µmol/L): Padsevonil 10 µmol/L; for Cl− currents evoked in the absence of GABA: no GABA, concentrations up to 30 µmol/L
[3] = molecular target: human recombinant GABAA receptor α3β2γ2 (Homo sapiens, UniProt P18507+P34903); test: Two-electrode voltage clamp in Xenopus oocytes, α3β2γ2; assay type: cell-based; conditions: for Function relative efficacy, normalized toward chlordiazepoxide (10 µmol/L): Padsevonil 10 µmol/L, GABA EC20, TEVC, α3β2γ2
[4] = molecular target: recombinant GABAARs, benzodiazepine (BZD) binding site; conditions: cited from earlier work
SV2A [5] = conditions: cited from earlier work
[6] = molecular target: human recombinant GABAA receptor α5β2γ2 (Homo sapiens, UniProt P18507+P31644); test: Two-electrode voltage clamp in Xenopus oocytes, α5β2γ2; assay type: cell-based; conditions: for Function relative efficacy, normalized toward chlordiazepoxide (10 µmol/L): Padsevonil 10 µmol/L, GABA EC20, TEVC, α5β2γ2
In short: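 Human α5β2γ2 receptors expressed in oocytes. GABA (EC₂₀) was applied twice for 20 s, 6 min apart, as control. Test compound (1 nmol/L–30 µmol/L) was preincubated 6 min, then co-applied with GABA for 20 s. EC₅₀ came from a sigmoidal fit of data normalized to maximal potentiation. Efficacy at 10 µmol/L was normalized to chlordiazepoxide 10 µmol/L. Mean ± SEM, n = 6–26.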

[7] = molecular target: B isoform of SV2 proteins; conditions: cited from earlier work
BZD site of GABAARs = conditions: cited from earlier work
SV2A [8] = conditions: cited from earlier work; remark: listed apart in the source
[9] = test system: PTZ-induced clonic seizures; conditions: repeated = twice daily for 4 consecutive days; cited from earlier work
[10] = test system: treatment-resistant focal epilepsy; conditions: Phase IIa proof-of-concept trial; cited from earlier work
[11] = molecular target: human recombinant GABAA receptor α1β2γ2 (Homo sapiens, UniProt P14867+P18507); test: Two-electrode voltage clamp in Xenopus oocytes, α1β2γ2; assay type: cell-based; conditions: for Function relative efficacy, normalized toward chlordiazepoxide (10 µmol/L): Padsevonil 10 µmol/L, GABA EC20, TEVC, α1β2γ2
[12] = molecular target: human recombinant GABAA receptor α4β2γ2 (Homo sapiens, UniProt P18507+P48169); test: Two-electrode voltage clamp in Xenopus oocytes, α4β2γ2; assay type: cell-based; conditions: TEVC; for Potentiation of the GABA (EC20) response on α4β2γ2 receptors: oocytes, Padsevonil 10 and 30 µmol/L, Ro 15-4513 1 µmol/L
In short: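 Human recombinant receptors expressed in Xenopus oocytes; automated two-electrode voltage clamp at −60 mV in frog Ringer (115 mM NaCl, 2.5 mM KCl, 1.8 mM CaCl₂, 10 mM HEPES, pH 7.2). Two 20 s GABA (EC₂₀) control applications 6 min apart; test compound pre-incubated 6 min, then co-applied with GABA for 20 s. Potentiation is I(GABA+drug)/I(GABA); EC50 from sigmoidal nonlinear fit.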

[13] = molecular target: C isoform of SV2 proteins; conditions: cited from earlier work
[14] = molecular target: human recombinant GABAA receptor α2β2γ2 (Homo sapiens, UniProt P18507+P47869); test: Two-electrode voltage clamp in Xenopus oocytes, α2β2γ2; assay type: cell-based; conditions: for Function relative efficacy, normalized toward chlordiazepoxide (10 µmol/L): Padsevonil 10 µmol/L, GABA EC20, TEVC, α2β2γ2
photosensitive epilepsy = conditions: cited from earlier work

Chain of human recombinant GABAA receptor α5β2γ2 (P31644 32-462): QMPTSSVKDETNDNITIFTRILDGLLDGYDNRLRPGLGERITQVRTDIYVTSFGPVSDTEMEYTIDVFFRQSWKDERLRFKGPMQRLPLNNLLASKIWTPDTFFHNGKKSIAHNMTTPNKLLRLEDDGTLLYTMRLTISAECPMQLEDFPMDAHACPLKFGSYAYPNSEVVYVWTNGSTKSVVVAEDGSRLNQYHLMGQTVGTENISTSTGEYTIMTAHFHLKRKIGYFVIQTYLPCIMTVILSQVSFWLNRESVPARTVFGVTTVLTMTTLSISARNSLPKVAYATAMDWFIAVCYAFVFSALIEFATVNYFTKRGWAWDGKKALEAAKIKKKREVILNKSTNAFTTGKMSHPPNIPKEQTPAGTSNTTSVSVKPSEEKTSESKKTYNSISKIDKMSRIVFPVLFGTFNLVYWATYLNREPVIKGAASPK
Chain of human recombinant GABAA receptor α5β2γ2 (P47870 25-512 partner limits assumed): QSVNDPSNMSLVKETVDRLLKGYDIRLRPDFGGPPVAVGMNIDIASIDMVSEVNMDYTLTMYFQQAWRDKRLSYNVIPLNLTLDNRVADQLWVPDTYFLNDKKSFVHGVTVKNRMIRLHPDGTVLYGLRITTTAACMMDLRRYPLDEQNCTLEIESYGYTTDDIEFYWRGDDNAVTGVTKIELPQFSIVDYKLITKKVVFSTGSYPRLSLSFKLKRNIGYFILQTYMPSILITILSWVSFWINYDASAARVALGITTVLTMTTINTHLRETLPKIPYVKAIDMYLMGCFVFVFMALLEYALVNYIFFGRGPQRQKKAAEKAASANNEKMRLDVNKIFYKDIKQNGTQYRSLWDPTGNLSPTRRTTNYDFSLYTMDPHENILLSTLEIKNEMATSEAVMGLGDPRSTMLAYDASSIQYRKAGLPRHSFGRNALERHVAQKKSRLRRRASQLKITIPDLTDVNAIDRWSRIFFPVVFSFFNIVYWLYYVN
Chain of human recombinant GABAA receptor α5β2γ2 (P18507 40-475): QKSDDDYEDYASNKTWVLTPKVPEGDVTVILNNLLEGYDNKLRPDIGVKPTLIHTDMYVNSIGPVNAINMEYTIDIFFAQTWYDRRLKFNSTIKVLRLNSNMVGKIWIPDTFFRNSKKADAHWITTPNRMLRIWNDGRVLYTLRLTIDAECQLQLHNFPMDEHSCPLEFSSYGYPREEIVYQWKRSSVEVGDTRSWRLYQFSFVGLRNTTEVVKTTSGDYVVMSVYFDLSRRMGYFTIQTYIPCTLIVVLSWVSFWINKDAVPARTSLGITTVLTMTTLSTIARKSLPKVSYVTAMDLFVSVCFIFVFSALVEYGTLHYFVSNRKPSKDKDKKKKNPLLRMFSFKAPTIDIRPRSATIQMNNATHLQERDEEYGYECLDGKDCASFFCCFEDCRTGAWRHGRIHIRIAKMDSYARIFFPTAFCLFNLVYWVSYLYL
Chain of human recombinant GABAA receptor α3β2γ2 (P34903 29-492): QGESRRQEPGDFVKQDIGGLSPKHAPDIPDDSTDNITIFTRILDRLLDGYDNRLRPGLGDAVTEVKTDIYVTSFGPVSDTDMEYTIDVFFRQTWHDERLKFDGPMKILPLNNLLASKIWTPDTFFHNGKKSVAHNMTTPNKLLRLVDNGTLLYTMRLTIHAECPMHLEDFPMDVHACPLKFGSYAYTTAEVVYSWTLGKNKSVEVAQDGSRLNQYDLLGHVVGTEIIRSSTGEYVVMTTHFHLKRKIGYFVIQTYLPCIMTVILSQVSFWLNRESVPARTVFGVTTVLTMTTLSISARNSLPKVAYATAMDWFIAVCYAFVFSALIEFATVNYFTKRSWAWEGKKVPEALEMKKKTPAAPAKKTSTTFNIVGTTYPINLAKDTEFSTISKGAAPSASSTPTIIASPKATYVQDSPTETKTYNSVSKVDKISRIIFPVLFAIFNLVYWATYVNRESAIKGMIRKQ
Chain of human recombinant GABAA receptor α3β2γ2 (P47870 25-512 partner limits assumed): as the sequence (P47870 25-512 partner limits assumed) above
Chain of human recombinant GABAA receptor α3β2γ2 (P18507 40-475): as the sequence (P18507 40-475) above
Chain of human recombinant GABAA receptor α2β2γ2 (P47869 29-451): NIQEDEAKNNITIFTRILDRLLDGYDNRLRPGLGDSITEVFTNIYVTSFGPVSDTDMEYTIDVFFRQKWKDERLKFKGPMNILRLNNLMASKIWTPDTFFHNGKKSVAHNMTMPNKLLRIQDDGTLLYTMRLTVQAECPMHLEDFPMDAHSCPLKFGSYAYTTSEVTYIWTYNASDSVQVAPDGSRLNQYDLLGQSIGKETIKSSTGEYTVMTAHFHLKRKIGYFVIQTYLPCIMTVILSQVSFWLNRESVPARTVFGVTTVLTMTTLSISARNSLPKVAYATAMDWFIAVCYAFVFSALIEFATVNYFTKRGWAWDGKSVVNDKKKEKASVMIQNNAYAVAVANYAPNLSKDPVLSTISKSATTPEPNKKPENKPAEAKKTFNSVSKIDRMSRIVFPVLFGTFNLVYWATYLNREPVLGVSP
Chain of human recombinant GABAA receptor α2β2γ2 (P47870 25-512 partner limits assumed): as the sequence (P47870 25-512 partner limits assumed) above
Chain of human recombinant GABAA receptor α2β2γ2 (P18507 40-475): as the sequence (P18507 40-475) above
Chain of human recombinant GABAA receptor α4β2γ2 (P48169 36-554): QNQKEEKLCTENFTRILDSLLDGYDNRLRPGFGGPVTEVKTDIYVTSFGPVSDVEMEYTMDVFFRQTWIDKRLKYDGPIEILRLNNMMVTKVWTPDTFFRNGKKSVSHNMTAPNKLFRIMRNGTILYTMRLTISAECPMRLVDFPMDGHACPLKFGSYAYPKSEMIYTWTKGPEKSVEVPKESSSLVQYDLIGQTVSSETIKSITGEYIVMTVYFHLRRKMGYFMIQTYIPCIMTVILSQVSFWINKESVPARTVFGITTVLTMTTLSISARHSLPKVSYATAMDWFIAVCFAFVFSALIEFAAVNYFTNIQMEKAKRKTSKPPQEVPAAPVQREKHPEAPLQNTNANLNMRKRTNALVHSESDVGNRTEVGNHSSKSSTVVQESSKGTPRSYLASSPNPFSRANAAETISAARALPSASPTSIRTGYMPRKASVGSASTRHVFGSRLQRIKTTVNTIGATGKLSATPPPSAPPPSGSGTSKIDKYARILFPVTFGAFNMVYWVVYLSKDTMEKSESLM
Chain of human recombinant GABAA receptor α4β2γ2 (P47870 25-512 partner limits assumed): as the sequence (P47870 25-512 partner limits assumed) above
Chain of human recombinant GABAA receptor α4β2γ2 (P18507 40-475): as the sequence (P18507 40-475) above
Chain of recombinant human GABAARs (α1β2γ2) (P14867 28-456): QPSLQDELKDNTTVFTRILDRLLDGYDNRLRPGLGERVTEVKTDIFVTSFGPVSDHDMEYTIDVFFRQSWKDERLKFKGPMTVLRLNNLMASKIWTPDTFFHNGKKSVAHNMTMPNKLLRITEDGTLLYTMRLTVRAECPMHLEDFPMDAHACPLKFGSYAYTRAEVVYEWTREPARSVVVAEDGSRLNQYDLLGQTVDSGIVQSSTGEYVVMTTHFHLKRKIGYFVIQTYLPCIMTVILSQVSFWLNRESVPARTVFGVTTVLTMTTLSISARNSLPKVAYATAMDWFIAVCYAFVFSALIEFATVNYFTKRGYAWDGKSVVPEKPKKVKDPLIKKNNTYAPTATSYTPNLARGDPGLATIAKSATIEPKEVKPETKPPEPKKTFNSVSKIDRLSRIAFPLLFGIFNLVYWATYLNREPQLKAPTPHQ
Chain of recombinant human GABAARs (α1β2γ2) (P47870 25-512 partner limits assumed): as the sequence (P47870 25-512 partner limits assumed) above
Chain of recombinant human GABAARs (α1β2γ2) (P18507 40-475): as the sequence (P18507 40-475) above
Chain of human recombinant GABAA receptor α1β2γ2 (P14867 28-456): as the sequence (P14867 28-456) above
Chain of human recombinant GABAA receptor α1β2γ2 (P47870 25-512 partner limits assumed): as the sequence (P47870 25-512 partner limits assumed) above
Chain of human recombinant GABAA receptor α1β2γ2 (P18507 40-475): as the sequence (P18507 40-475) above

CN1C(=O)CC(=O)N(c2ccccc2)c2cc(Cl)ccc21 [Clobazam]
Seizure control / tolerance development (Lennox–Gastaut syndrome): sustained seizure control

COCc1nn2c(CN3C[C@@H](CC(F)(F)Cl)CC3=O)c(C(F)(F)F)nc2s1 [Padsevonil, (4R)‐4‐(2‐chloro‐2,2‐difluoroethyl)‐1‐{[2‐(methoxymethyl)‐6‐(trifluoromethyl)imidazo[2,1‐b][1,3,4]thiadiazol‐5‐yl]methyl}pyrrolidin‐2‐one]
pEC50, potentiation of neuronal GABAAR activity [1]: 6.68
EC50 [2]: 138 ± 29 nM
Effect on maximal activation of the receptor ([2]; GABA 30 µmol/L (EC90), data not shown): does not overstimulate the receptor
Potentiation of the GABA (agonist) response ([2]; GABA at EC20 set to 100%, patch clamp, human α1β2γ2 in CHO): 167%
Function relative efficacy, normalized toward zolpidem (1 µmol/L) ([2]; GABA EC20, patch clamp, same cell): 41 ± 4%
Function relative efficacy, normalized toward zolpidem (1 µmol/L) ([2]; GABA EC20, patch clamp, same cell, listed as padsevonil): 41%
Relative efficacy, GABA EC20 response as % of that of zolpidem (1 µmol/L) ([2]; Padsevonil 30 µmol/L, GABA EC20, patch clamp, same cell): 35%
Cl− currents evoked in the absence of GABA [2]: did not elicit
Cl− currents evoked in the absence of GABA ([2]; listed as padsevonil): did not evoke
EC50 [3]: 2090 ± 227 nM
Function relative efficacy, normalized toward chlordiazepoxide (10 µmol/L) [3]: 56 ± 6 (n = 18) ^b %
Function relative efficacy, normalized toward chlordiazepoxide (10 µmol/L) ([3]; listed as padsevonil): 56%
pKi benzodiazepine (BZD) binding site [4]: 6.4
Dissociation kinetics from SV2A (SV2A [5]; compared with LEV and BRV): significantly slower dissociation kinetics
Affinity for SV2A relative to LEV (SV2A [5]; radioligand displacement): ~2000 fold
Affinity for SV2A relative to brivaracetam (BRV) (SV2A [5]; radioligand displacement): approximately 100 fold
pKi SV2A (SV2A [5]; radioligand displacement): 8.5
EC50 [6]: 281 ± 73 nM
Function relative efficacy, normalized toward chlordiazepoxide (10 µmol/L) [6]: 41 ± 10 (n = 10) ^b %
Function relative efficacy, normalized toward chlordiazepoxide (10 µmol/L) ([6]; listed as padsevonil): 41%
pKi SV2B [7]: 7.9
BZD site occupancy ED50 (BZD site of GABAARs; in vivo, mice): 36 mg/kg
Occupancy on GABAARs at doses highly active in models of drug-resistant epilepsy (BZD site of GABAARs; nonclinical studies): < 20%
SV2A occupancy ED50 (SV2A [8]; in vivo, mice): 0.2 mg/kg
SV2A occupancy at doses highly active in models of drug-resistant epilepsy (SV2A [8]; nonclinical studies): > 95%
Tolerance: increase of PTZ seizure threshold after acute versus repeated dosing [9]: tolerance was not developed
Clinical efficacy [10]: robust efficacy
EC50 [11]: 295 nM
Function relative efficacy, normalized toward chlordiazepoxide (10 µmol/L) [11]: 60 ± 6%
Function relative efficacy, normalized toward chlordiazepoxide (10 µmol/L) ([11]; listed as padsevonil): 60%
Higher potency for receptors with α1 or α5 subunits than for those with α2 or α3 subunits ([11]; TEVC, oocytes, α1/α5 versus α2/α3): approximately sixfold
Potentiation of the GABA (EC20) response on α4β2γ2 receptors [12]: did not potentiate; also recorded: does not activate
Potentiation of the GABA (EC20) response on α4β2γ2 receptors ([12]; listed as padsevonil): no activity was observed
Function EC50, potentiation of GABA EC20 ([12]; α4β2γ2 in Xenopus oocytes): No potentiation
pKi SV2C [13]: 8.5
EC50 [14]: 1740 ± 258 nM
Function relative efficacy, normalized toward chlordiazepoxide (10 µmol/L) [14]: 26 ± 4 (n = 13) ^b %
Function relative efficacy, normalized toward chlordiazepoxide (10 µmol/L) ([14]; listed as padsevonil): 26%

CCOC(=O)c1ncn2c1CN(C)C(=O)c1cc(N=[N+]=[N-])ccc1-2 [Ro 15‐4513, reference compound]
Potentiation of the GABA (EC20) response on α4β2γ2 receptors [12]: potentiated

COCc1c(C(=O)OC(C)C)ncc2[nH]c3ccc(OCc4ccccc4)cc3c12 [Abecarnil]
Clinical efficacy / tolerance development (photosensitive epilepsy): without development of tolerance

Cc1ccc(-c2nc3ccc(C)cn3c2CC(=O)N(C)C)cc1 [zolpidem, Zolpidem, reference compound]
Potentiation of the GABA (EC20) response on α4β2γ2 receptors [12]: insensitive
